≈ marks a conversion by molar mass, not a printed value. Calls of active or inactive are those of the source. The calls are words filed in the database; no cut-off is given here.
What was measured:
ECV-304 [1] = test: Enhanced mitotic arrest in human ECV304 cells assessed as accumulation at G2/M phase at 1 uM after 24 hrs relative to control; format: functional
Outline: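 ECV304 at 1.5 × 10⁶ cells per 90 mm dish in DMEM with 10% FCS overnight, then 1 µM for 24 h in fresh medium. Cells trypsinised, fixed in ice-cold 70% ethanol, treated with trypsin inhibitor and RNase, and stained with propidium iodide in the dark at 4-10 °C for 1 h. Flow cytometry with low gate at 10% of the G1 peak; G1 and G2/M fractions against untreated control.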

HT-29 = test: Cytotoxicity against human HT29 cells after 72 hrs by MTT assay; format: cell-based
Outline: (§1)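 MTT assay. Cells seeded at 5000-10 000 per well and incubated at 37 °C in CO₂ with compound at 1-100 µg/mL in triplicate wells for 72 h, then MTT added. Absorbance read at 540 nm; % cytotoxicity = 100 × (1 − treated/control). IC50 obtained by nonlinear regression; NA means IC50 above 100 µg/mL.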

DU-145 = test: Cytotoxicity against human DU145 cells after 72 hrs by MTT assay; format: cell-based; outline: as §1
KB = test: Cytotoxicity against human KB cells after 72 hrs by MTT assay; format: cell-based; outline: as §1
L132 = test: Cytotoxicity against human L132 cells after 72 hrs by MTT assay; format: cell-based; outline: as §1
MIA PaCa-2 = test: Cytotoxicity against human MiaPaCa2 cells after 72 hrs by MTT assay; format: cell-based; outline: as §1
[2] = Cytotoxicity against human Hep2 cells after 72 hrs by MTT assay; format: cell-based, HEp-2; outline: as §1
[3] = Cytotoxicity against human PA1 cells after 72 hrs by MTT assay; format: cell-based, PA-1; outline: as §1
[4] = Cytotoxicity against human ECV304 cells after 72 hrs by MTT assay; format: cell-based, ECV-304; outline: as §1
HEK293 = test: Cytotoxicity against human HEK293 cells after 72 hrs by MTT assay; format: cell-based; outline: as §1
ECV-304 [5] = test: Apoptosis in strongly adherent human ECV304 cells at 10 nM assessed as DNA fragmentation; format: functional, cell-based
Outline: (§2)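 ECV304 plated at 2 × 10⁶ cells per 90 mm dish in DMEM with 10% FCS, allowed 5-6 h to reattach, then exposed to 10 nM-1 µM for 24 h in fresh medium; 100 nM positive control. Strongly and loosely adherent cells harvested separately and lysed (1 mM Tris-Cl, 20 mM EDTA pH 8, 1% NP-40).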

ECV-304 [6] = test: Apoptosis in strongly adherent human ECV304 cells at 100 nM assessed as DNA fragmentation; format: functional, cell-based; outline: as §2
ECV-304 [7] = test: Apoptosis in strongly adherent human ECV304 cells at 1000 nM assessed as DNA fragmentation; format: functional, cell-based; outline: as §2
ECV-304 [8] = test: Apoptosis in loosely adherent human ECV304 cells assessed as DNA fragmentation; format: functional, cell-based; outline: as §2
[9] = Homo sapiens, HT-29, 72 h, read-out: IC50
[10] = Homo sapiens, DU-145, 72 h, read-out: IC50
[11] = Homo sapiens, KB, 72 h, read-out: IC50
[12] = Homo sapiens, L132, 72 h, read-out: IC50
[13] = Homo sapiens, MIA PaCa-2, 72 h, read-out: IC50
[14] = Homo sapiens, HEp-2, 72 h, read-out: IC50
[15] = Homo sapiens, PA-1, 72 h, read-out: IC50
[16] = Homo sapiens, ECV-304, 72 h, read-out: IC50
[17] = Homo sapiens, HEK293, 72 h, read-out: IC50

Row | SMILES | IC50 (HT-29; [9]) [µg/mL] | IC50 (DU-145; [10]) [µg/mL] | IC50 (KB; [11]) [µg/mL] | IC50 (L132; [12]) [µg/mL] | IC50 (MIA PaCa-2; [13]) [µg/mL] | IC50 [2, 14] [µg/mL] | IC50 [3, 15] [µg/mL] | IC50 [4, 16] [µg/mL] | IC50 (HEK293; [17]) [µg/mL] | also measured
1 | COc1ccc(C2=C(c3cc(OC)c(OC)c(OC)c3)C(=O)C(O)C2)cc1 (stereo not drawn) | < 1 | > 100 | < 1 | < 1 | < 1 | < 1 | < 1 | < 1 | 6.3 (≈ 17 µM) | Activity (ECV-304 [1]): 54%; Activity (ECV-304 [5]): inactive; Activity (ECV-304 [6]): inactive; Activity (ECV-304 [7]): inactive; Activity (ECV-304 [8]): Dose-dependent effect
2 | COc1ccc(C2=C(c3cc(OC)c(OC)c(OC)c3)C(=O)CC2O[Si](C)(C)C(C)(C)C)cc1O (stereo not drawn) | 38 (≈ 75.9 µM) | 75 (≈ 150 µM) | 6.5 (≈ 13 µM) | < 1 | 55 (≈ 110 µM) | 14.5 (≈ 29 µM) | 14 (≈ 28 µM) | 30 (≈ 59.9 µM) | 42 (≈ 83.9 µM) | 
3 | COc1ccc(C2=C(c3cc(OC)c(OC)c(OC)c3)C(=O)C(O)C2)cc1F (stereo not drawn) | < 1 | 27 (≈ 69.5 µM) | 4.5 (≈ 11.6 µM) | < 1 | 64 (≈ 165 µM) | < 1 | > 100 | 19.5 (≈ 50.2 µM) | > 100 | 
4 | COc1cc(C2=C(c3cc(C)c(OC)c(C)c3)C(OC(C)=O)C/C2=N/O)cc(OC)c1OC (stereo not drawn) | > 100 | > 100 | > 100 | > 100 | > 100 | > 100 | > 100 | > 100 | > 100 | 
5 | COc1ccc(C2=C(c3cc(OC)c(OC)c(OC)c3)/C(=N\O)C(O)C2)cc1Cl (stereo not drawn) | < 1 | 16 (≈ 38.1 µM) | 9.8 (≈ 23.3 µM) | < 1 | 33 (≈ 78.6 µM) | < 1 | > 100 | 18.5 (≈ 44.1 µM) | 50 (≈ 119 µM) | 
6 | C=CCOc1cc(C2=C(c3cc(OC)c(OC)c(OC)c3)/C(=N\O)C(O)C2)ccc1OC (stereo not drawn) | > 100 | > 100 | > 100 | > 100 | > 100 | > 100 | > 100 | > 100 | > 100 | 
7 | COc1ccc(C2=C(c3cc(OC)c(OC)c(OC)c3)/C(=N\O)CC2OC(C)=O)cc1 (stereo in doubt; 22) |  |  |  |  |  |  |  |  |  | IC50 (HT-29; ht-29): 1.5 µg/mL (≈ 3.51 µM); IC50 (DU-145; du-145): 20 µg/mL (≈ 46.8 µM); IC50 (KB; kb): 5 µg/mL (≈ 11.7 µM); IC50 (L132; l132): 20 µg/mL (≈ 46.8 µM); IC50 (MIA PaCa-2; mia paca-2): 1 µg/mL (≈ 2.34 µM); IC50 ([2]; hep-2): 3 µg/mL (≈ 7.02 µM); IC50 ([3]; pa-1): 20 µg/mL (≈ 46.8 µM); IC50 ([4]; ecv-304): 4 µg/mL (≈ 9.36 µM); IC50 (HEK293; hek293): 32 µg/mL (≈ 74.9 µM)
8 | COc1cc(C2=C(c3cc(C)c(OC)c(C)c3)C(O)CC2=O)cc(OC)c1OC (stereo not drawn) | > 100 | > 100 | > 100 | > 100 | > 100 | > 100 | > 100 | > 100 | > 100 | 
9 | COc1ccc(C2=C(c3cc(OC)c(OC)c(OC)c3)C(=O)C(OC(C)=O)C2)cc1OC(C)C (stereo not drawn) | > 100 | > 100 | > 100 | > 100 | > 100 | > 100 | > 100 | > 100 | > 100 | 
10 | COc1ccc(C2=C(c3cc(OC)c(OC)c(OC)c3)/C(=N\O)CC2OC(C)=O)cc1O (stereo not drawn) | < 1 | 23 (≈ 51.9 µM) | < 1 | < 1 | < 1 | > 100 | < 1 | > 100 | > 6.06 | 
11 | COc1ccc(C2=C(c3cc(OC)c(OC)c(OC)c3)C(=O)C(O)C2)cc1NC(=O)c1ccccc1 (stereo not drawn) | > 100 | > 100 | > 100 | > 100 | > 100 | > 100 | > 100 | > 100 | > 100 | 
12 | COc1ccc(C2=C(c3cc(OC)c(OC)c(OC)c3)CC(O)C2=O)cc1[N+](=O)[O-] (stereo not drawn) | > 100 | > 100 | > 100 | > 100 | > 100 | > 100 | > 100 | > 100 | > 100 | 

Source: ChEMBL document CHEMBL1143007, “Synthesis and evaluation of 4/5-hydroxy-2,3-diaryl(substituted)-cyclopent-2-en-1-ones as cis-restricted analogues of combretastatin A-4 as novel anticancer agents” (J Med Chem, 2007)
